For eleven molecules, fold change (FC) and IC50 results are on record in ChEMBL document CHEMBL1156240, “Papyriferic acid derivatives as reversal agents of multidrug resistance in cancer cells” (Bioorg Med Chem, 2010).

Where only a bound is given, the exact number is not on record here.

For assay [1], the system named is KB-C2. In words: Inhibition of P-gp-mediated multidrug-resistance in human KB-C2 cells assessed as increase in colchicine-induced cytotoxicity at 1 ug/ml after 48 hrs by MTT assay. In kind it is cell-based. Background: Tetrazolium assays rely on reduction of a dye to a coloured formazan, in cell work by metabolically active cells.
A further assay relates to KB. In words: Cytotoxicity against human KB cells after 48 hrs by MTT assay. It is filed as functional, cell-based.
In assay [2] the test system is KB-C2. Nature of the assay: Inhibition of P-gp-mediated multidrug-resistance in human KB-C2 cells assessed as increase in colchicine-induced cytotoxicity at 5 ug/ml after 48 hrs by MTT assay. It is filed as cell-based.
The nature of assay [3]: Cytotoxicity against human multidrug-resistant KB-C2 cells after 48 hrs by MTT assay. In kind it is functional, cell-based. As to conditions: KB-C2, 48 h. An outline of the steps: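 Seeded 5 × 10³ cells/well, preincubated 24 h, then compounds at 2, 10, 50, 100 µg/mL in medium (0.5% DMSO final) for 48 h. MTT 0.5 mg/mL for 4 h, formazan dissolved in DMSO, OD 540 nm; IC50 relative to vehicle controls.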

What is called IC50 is the concentration at which inhibition is half-maximal. Read a high IC50 as a need for much substance. Regarding `COC(=O)CC(=O)O[C@@H]1CC[C@]2(C)[C@H]3CC[C@@H]4[C@@H]([C@]5(C)CC[C@H](C(C)(C)O)O5)CC[C@@]4(C)[C@]3(C)CC[C@H]2C1(C)C`, the fold change (FC) with KB-C2 [1] worked out at 1.1; in the assay with KB-C2 [2], 14.8. Moreover, the IC50 is 45.4 µM with KB and 56.6 µM in assay [3].
As for `CC(=O)O[C@@H]1C[C@@H]2[C@@]3(C)CC[C@@H](OC(=O)CC(N)=O)C(C)(C)[C@@H]3CC[C@@]2(C)[C@]2(C)CC[C@H]([C@]3(C)CC[C@H](C(C)(C)O)O3)[C@@H]12`, the fold change (FC) in the assay with KB-C2 [1] turned out to be 2.1; with KB-C2 [2], 49.3. Further, the IC50 in the assay with KB stood at 39.3 µM; in assay [3] it was 43.7 µM.
Turning to `CC(=O)O[C@@H]1C[C@@H]2[C@@]3(C)CC[C@@H](OC(=O)CC(=O)NC(C)(C)C)C(C)(C)[C@@H]3CC[C@@]2(C)[C@]2(C)CC[C@H]([C@]3(C)CC[C@H](C(C)(C)O)O3)[C@@H]12`, the fold change (FC) with KB-C2 [1] is 1.1; with KB-C2 [2], 9.8. Besides, the IC50 worked out at 40.5 µM in the assay on KB and 47.9 µM in assay [3].
As to `COC(=O)CC(=O)O[C@@H]1CC[C@]2(C)[C@H]3C[C@@H](OC(C)=O)[C@@H]4[C@@H]([C@]5(C)CC[C@H](C(C)(C)O)O5)CC[C@@]4(C)[C@]3(C)CC[C@H]2C1(C)C` [METHYL PAPYRIFERATE], the fold change (FC) with KB-C2 [1] was determined as 1.5; with KB-C2 [2] it was 51.6. Moreover, the IC50 is 26.7 µM with KB and 32.1 µM in assay [3].
As to `CNC(=O)CC(=O)O[C@@H]1CC[C@]2(C)[C@H]3C[C@@H](OC(C)=O)[C@@H]4[C@@H]([C@]5(C)CC[C@H](C(C)(C)O)O5)CC[C@@]4(C)[C@]3(C)CC[C@H]2C1(C)C`, the values for the fold change (FC) in the assay with KB-C2 [1] and in the assay with KB-C2 [2] were 4.7 and 74.4, respectively. For the same molecule, the concentration for half-maximal inhibition (IC50) in the assay with KB came to 40.9 µM; in assay [3] it was 43.1 µM.
On to `CCCNC(=O)CC(=O)O[C@@H]1CC[C@]2(C)[C@H]3C[C@@H](OC(C)=O)[C@@H]4[C@@H]([C@]5(C)CC[C@H](C(C)(C)OC(=O)C(=O)NCCC)O5)CC[C@@]4(C)[C@]3(C)CC[C@H]2C1(C)C`, for which the fold change (FC) in the assay on KB-C2 [1] amounted to 1.2; in the assay with KB-C2 [2], 68.8. Besides, the half-inhibitory concentration (IC50) in the assay with KB is 24.8 µM; in assay [3] it was 26.6 µM.
The corresponding values for `CC(=O)O[C@@H]1C[C@@H]2[C@@]3(C)CC[C@@H](OC(=O)CC(=O)N4CCOCC4)C(C)(C)[C@@H]3CC[C@@]2(C)[C@]2(C)CC[C@H]([C@]3(C)CC[C@H](C(C)(C)O)O3)[C@@H]12` are 17.4, 185, 30.8 µM and 27.5 µM.
`CCNC(=O)CC(=O)O[C@@H]1CC[C@]2(C)[C@H]3C[C@@H](OC(C)=O)[C@@H]4[C@@H]([C@]5(C)CC[C@H](C(C)(C)O)O5)CC[C@@]4(C)[C@]3(C)CC[C@H]2C1(C)C`: the fold change (FC) was 2.6 in the assay with KB-C2 [1] and 53.9 in the assay with KB-C2 [2]. For the same molecule, the IC50 in the assay on KB is 39.7 µM; in assay [3], 43.9 µM.
Take `CC(=O)O[C@@H]1C[C@@H]2[C@@]3(C)CC[C@@H](OC(=O)CC(=O)N(C)C)C(C)(C)[C@@H]3CC[C@@]2(C)[C@]2(C)CC[C@H]([C@]3(C)CC[C@H](C(C)(C)O)O3)[C@@H]12`: the fold change (FC) with KB-C2 [1] was 2.4; in the assay with KB-C2 [2], 87.5. Besides, the IC50 with KB was 25.2 µM; in assay [3], 28 µM.
As to `CCCCOC(=O)CC(=O)O[C@@H]1CC[C@]2(C)[C@H]3CC[C@@H]4[C@@H]([C@]5(C)CC[C@H](C(C)(C)O)O5)CC[C@@]4(C)[C@]3(C)CC[C@H]2C1(C)C`, the IC50 (in the assay with KB; in assay [3]) was more than 100 µM each time.
For `CCCCCCCOC(=O)CC(=O)O[C@@H]1CC[C@]2(C)[C@H]3CC[C@@H]4[C@@H]([C@]5(C)CC[C@H](C(C)(C)O)O5)CC[C@@]4(C)[C@]3(C)CC[C@H]2C1(C)C`, the IC50 (in the assay with KB; in assay [3]) was more than 100 µM throughout.
